Assay results taken from PubChem BioAssay AID504382 (The Scripps Research Institute Molecular Screening Center, 2011).
Out of some 2,500 compounds screened, about 460 (18%) were called active.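 The calls were made as follows: active = mean activation above a cutoff of low control average plus 3 SD from the earlier screen (cut at about 12% in these data); inactive = the rest.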 A selection follows.

Assay: compound fluorescence interference without thin filaments, confirmation, artefact control for cardiac RTF calcium sensitizer project, biochemical (AID 504382)
Settings: IANBD fluorescence interference counterscreen, buffer, EC20 Ca2+; at 7.2 µM; active compounds read high; scaled: EC20 calcium 0, EC100 calcium 100
Summary of the method: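 Medium: MOPS buffer, 190 mM, with KCl, MgCl2, EGTA, NTA, DTT, pH 7.20; Dosing: one dose of 7.2 µM, 0.7% DMSO; Probe or stimulus: calcium at EC20 level, 0.472 mM final; Incubation: 15 min, 25 °C; Evaluation: compound fluorescence interference relative to control well signal range; Signal: fluorescence, 480/540 nm.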
In the case of `Cc1c(Cl)c([N+](=O)[O-])nn1CC(=O)N1CCN(C23CC4CC(CC(C4)C2)C3)CC1`, the fluorescence artifact activation is reported as 0.69% (inactive).
For `CN1C(=O)/C(=C\c2ccc(N(C)C)cc2)OC1=S`, the fluorescence artifact activation was 57.7% (active).
With `CN1C(=CC=C2C=C(I)C(=O)C(I)=C2)C(C)(C)c2ccccc21` the fluorescence artifact activation was 0.22% (inactive).
In the case of `CN1/C(=C\C=C2/SC(=S)NC2=O)C(C)(C)c2ccccc21`, the fluorescence artifact activation is reported as 0.11% (inactive).
With `COC(=O)CNC(=O)COC(=O)c1cc(F)c(F)cc1Cl` the fluorescence artifact activation was 0.55% (inactive).
For `C[C@@H]1C=C(C(=O)N2CCOCC2)O[C@H](OCc2ccc(CO)cc2)C1`, the fluorescence artifact activation was 0.97% (inactive).
With `O=C(N/N=C/c1sc(N2CCOCC2)nc1-c1ccccc1)c1cccc(S(=O)(=O)N2CCCC2)c1` the fluorescence artifact activation was 0% (inactive).
In the case of `CCN(CC)S(=O)(=O)c1ccc2c(c1)nc(CCC(=O)Nc1ccc3c(c1)OCO3)n2C`, the fluorescence artifact activation is reported as 0.09% (inactive).
In the case of `Cc1ccc(C(=O)COC(=O)C2CCC2)cc1`, the fluorescence artifact activation is reported as 7.89% (inactive).
For `c1ccc2c(c1)CCCN2Cc1nnc2n1CCCCC2`, the fluorescence artifact activation was 37% (active).
With `CC1(C)CC(=O)c2sc(NC(=O)Cc3cccs3)nc2C1` the fluorescence artifact activation was 0.43% (inactive).
With `CN(C)C(CNC(=O)c1cccc(S(=O)(=O)N(C)C)c1)c1ccccc1` (stereo not given) the fluorescence artifact activation was 4.02% (inactive).
In the case of `CCN(CC)c1ccc2cc(-c3nnc(-c4ccccc4)o3)c(=O)oc2c1`, the fluorescence artifact activation is reported as 43.7% (active).
In the case of `N#CC1=C(N)OC2=C(CC/C2=C\c2ccccc2Cl)C1c1ccccc1Cl` (stereo not given), the fluorescence artifact activation is reported as 125% (active).
For `COc1ccc(C(=O)N/N=C/c2sc3ccccc3c2O)cc1`, the fluorescence artifact activation was 1.31% (inactive).
With `CCN1C(=O)c2cccc3c(N)ccc(c23)C1=O` the fluorescence artifact activation was 0.02% (inactive).
For `CSCC(O)Cn1ncc2ccccc2c1=O` (stereo not given), the fluorescence artifact activation was -0.02% (inactive).
For `O=C(c1ccccn1)N(Cc1cccs1)C1(C(=O)NC2CCCCC2)CCCCC1`, the fluorescence artifact activation was 0.12% (inactive).
With `Cc1cccc(N2C(=O)c3cccc4c(N(C)CCO)ccc(c34)C2=O)c1` the fluorescence artifact activation was 0.05% (inactive).
For `CC(C)Cn1c(N)c(C(=O)COC(=O)c2cc(F)cc(F)c2)c(=O)n(C)c1=O`, the fluorescence artifact activation was 40.2% (active).
In the case of `c1ccc2c(c1)CCCN2Cc1nnnn1CC1CCCO1` (stereo not given), the fluorescence artifact activation is reported as 0.36% (inactive).
For `COc1cc([C@@H]2[C@H]3CN(C)CC=C3C(C#N)=C(N)C2(C#N)C#N)cc2c1OCO2`, the fluorescence artifact activation was 0.14% (inactive).
In the case of `COC(=O)c1ccccc1NC(=O)[C@@H]1CCC(=O)N1C1OC(=O)c2c1ccc(OC)c2OC` (stereo not given in full), the fluorescence artifact activation is reported as 0.09% (inactive).
For `COc1cc(C2C3CN(C)CC=C3C(C#N)=C(N)C2(C#N)C#N)ccc1OC(C)C` (stereo not given), the fluorescence artifact activation was 16.8% (active).
In the case of `COc1ccc2nc(C)c3cc(C)oc3c2c1`, the fluorescence artifact activation is reported as 8.29% (inactive).
For `COc1ccc(OC)c2[nH]c(=O)c(CCNS(=O)(=O)c3ccc(Cl)cc3)cc12`, the fluorescence artifact activation was -0.04% (inactive).
In the case of `CC(=O)Nc1ccc(N2C(=O)c3cccc4c(O)ccc(c34)C2=O)cc1`, the fluorescence artifact activation is reported as 0.2% (inactive).
In the case of `COc1ccc(NC(=O)NS(=O)(=O)c2ccc(C)cc2)cn1`, the fluorescence artifact activation is reported as 0.39% (inactive).
For `O=C(N/N=C/c1c(O)ccc2ccccc12)c1cccc(C(F)(F)F)c1`, the fluorescence artifact activation was 53.1% (active).
In the case of `CN(CC(=O)N1CCN(c2ncccn2)CC1)S(=O)(=O)c1ccc(Cl)cc1`, the fluorescence artifact activation is reported as 0% (inactive).
For `O=C(N/N=C/c1sc2ccccc2c1O)c1ccccc1`, the fluorescence artifact activation was 9.97% (inactive).
For `CC(C)CC1=NN2C(=N)/C(=C\c3coc4ccccc4c3=O)C(=O)N=C2S1`, the fluorescence artifact activation was 2.69% (inactive).
With `O=C1/C(=C/C=C/c2ccccc2)Oc2c1ccc(O)c2CN1CCN(CCO)CC1` the fluorescence artifact activation was 46.6% (active).
With `Cc1ccc(C)c(NC(=O)COC(=O)Cc2ccsc2)c1` the fluorescence artifact activation was 0.03% (inactive).
With `O=C(Nc1cccc(Cl)c1)c1cc(S(=O)(=O)NCCc2ccc(Cl)cc2)ccc1F` the fluorescence artifact activation was 10.6% (inactive).
For `COc1ccc(-c2csc(N3CCN(c4cc5c(cc4Cl)nc(-c4ccncc4)n5CCOCCO)CC3)n2)cc1`, the fluorescence artifact activation was -0.09% (inactive).
With `CC(C)C(=O)c1cc2c(cc1NC(=O)c1ccccc1)OCCO2` the fluorescence artifact activation was 0.02% (inactive).
For `O=C(Nc1ccc(Cl)cn1)C1COc2ccccc2O1` (stereo not given), the fluorescence artifact activation was 14.7% (active).
For `O=C(COC(=O)C1CCC(=O)N1)Nc1ccc(Oc2ccccc2)cc1` (stereo not given), the fluorescence artifact activation was 0.14% (inactive).
In the case of `CCOC(=O)/C(=C/C1=CC(=C/N(C)C)/C(=O)O1)C(C)=O`, the fluorescence artifact activation is reported as 22.1% (active).
With `N#CC12COC3(CCCCC3C1(C#N)C#N)OC2=N` (stereo not given) the fluorescence artifact activation was 0.14% (inactive).
In the case of `CCOc1ccc2cc(/C=C/C(=O)c3ccco3)c(Cl)nc2c1`, the fluorescence artifact activation is reported as 0.34% (inactive).
For `CC/C(=C/c1sc2ccccc2[n+]1CC)SC`, the fluorescence artifact activation was 2.16% (inactive).
In the case of `Cc1oc2c(cc(NS(=O)(=O)c3ccc(C(C)C)cc3)c3ccccc32)c1C(=O)O`, the fluorescence artifact activation is reported as -0.05% (inactive).
In the case of `Cc1nnc(-c2ccccc2)c(=O)n1/N=C/c1c(O)ccc2ccccc12`, the fluorescence artifact activation is reported as 0.11% (inactive).
In the case of `Cc1[nH]nc2c1C(c1cc(Br)cs1)C(C#N)=C(N)O2` (stereo not given), the fluorescence artifact activation is reported as 0.04% (inactive).
With `COc1cc([N+](=O)[O-])ccc1NC(=O)COC(=O)c1n[nH]c2ccccc12` the fluorescence artifact activation was 0.03% (inactive).
With `Cc1cccc(C)c1-n1c(C)nn(-c2ncc(C(F)(F)F)cc2Cl)c1=O` the fluorescence artifact activation was 0.09% (inactive).
With `Cc1ccc2nc(/C(C#N)=C\c3ccc(N4CCOCC4)o3)[nH]c2c1` the fluorescence artifact activation was 16.5% (active).
With `COc1cc2c3nnc(-c4ccc(F)cc4)c-3cn(Cc3cccc(C)c3)c2cc1OC` the fluorescence artifact activation was 0.48% (inactive).
In the case of `Cc1ccc(N=Nc2c(O)n(CN3CCOCC3)c3ccccc23)cc1`, the fluorescence artifact activation is reported as 4.5% (inactive).
With `O=C(O)c1ccc2c(c1)S(=O)(=O)c1ccccc1C2=O` the fluorescence artifact activation was 0.03% (inactive).
With `CC(C)c1nnc(N2C(=O)C(O)=C(C(=O)c3cccs3)C2c2ccccc2)s1` (stereo not given) the fluorescence artifact activation was 0.07% (inactive).
For `O=C1c2cccc3c(N4CCCCC4)ccc(c23)C(=O)N1CCO`, the fluorescence artifact activation was 42.3% (active).
With `CCOC(=O)COn1c(=O)c(-c2cc3ccccc3o2)[n+]([O-])c2ccccc21` the fluorescence artifact activation was -0.09% (inactive).
In the case of `COc1ccc(C(=O)Cn2cnc3ccccc3c2=O)cc1OC`, the fluorescence artifact activation is reported as 0.22% (inactive).
With `COc1ccc(/C=C2\SC(=S)N(CCCC(=O)Nc3ccccn3)C2=O)cc1OC` the fluorescence artifact activation was 0.11% (inactive).
With `COc1c(O)cccc1-c1nnn(CCC(=O)OCC(=O)c2ccccc2)n1` the fluorescence artifact activation was 10.9% (inactive).
In the case of `COc1ccc(C2c3ccc(O)cc3Oc3ncn(CCN4CCOCC4)c(=N)c32)cc1OC` (stereo not given), the fluorescence artifact activation is reported as 5.12% (inactive).
In the case of `Cc1ccc(/C=C2/NC(=O)N(Cc3ccccc3F)C2=O)s1`, the fluorescence artifact activation is reported as 0.1% (inactive).
For `CC1=C(C#N)C(=O)OC(C)(C)C1`, the fluorescence artifact activation was 0.01% (inactive).
For `CN1CCS/C1=C/C=C1\SC(=S)N(CC(=O)O)C1=O`, the fluorescence artifact activation was 18.9% (active).
For `Cc1ccc(NC(=O)COC(=O)/C=C/c2c(C)nn(-c3ccc(F)cc3)c2Cl)cc1F`, the fluorescence artifact activation was 0.01% (inactive).
With `COc1ccc(CCNC(=O)CN(C)S(=O)(=O)c2ccc3c(c2)CCC(=O)N3)cc1OC` the fluorescence artifact activation was -0.01% (inactive).
For `CC1CCN(S(=O)(=O)c2ccc(N=NC3=C(O)CC(C)(C)CC3=O)cc2)CC1`, the fluorescence artifact activation was 1.03% (inactive).
For `Cc1ccc(C(=O)NCC(=O)OCC(=O)N(CC(C)C)c2c(N)n(Cc3ccccc3)c(=O)[nH]c2=O)cc1`, the fluorescence artifact activation was 0.05% (inactive).
For `CCN(CC)c1ccc(/C=C2/SC(=O)N(C(C)C)C2=O)o1`, the fluorescence artifact activation was 8.25% (inactive).
For `N#CC1(C#N)C(c2ccccc2)OC23CCCCC2C1(C#N)C(=N)O3` (stereo not given), the fluorescence artifact activation was 0.04% (inactive).
In the case of `N#Cc1ccc(CSc2nnc(-c3cnccn3)o2)cc1`, the fluorescence artifact activation is reported as 45.1% (active).
For `COc1ccc2c3c(cccc13)C(=O)CC2`, the fluorescence artifact activation was 1.92% (inactive).
With `O=C(OCCN1C(=O)c2cccc3c(N4CCOCC4)ccc(c23)C1=O)c1ccc(Cl)cc1` the fluorescence artifact activation was 1.59% (inactive).
For `Clc1ccc(-n2cc(-c3ccc(Br)cc3)[n+]3c2CCCCC3)cc1`, the fluorescence artifact activation was -0.05% (inactive).
In the case of `Cc1ccccc1OCCC(=O)Nc1cc(S(=O)(=O)N2CCCCC2)ccc1N1CCN(C)CC1`, the fluorescence artifact activation is reported as 4.83% (inactive).
In the case of `CN(C)Cc1c(O)ccc2c1O/C(=C\C=C\c1ccccc1)C2=O`, the fluorescence artifact activation is reported as 0.37% (inactive).
For `CCn1cc(/C=C/C(=O)Nc2c(C)nn(Cc3ccccc3C)c2C)cn1`, the fluorescence artifact activation was 0.05% (inactive).
In the case of `CN(C)C=Nc1c(Br)cc(Br)c2nonc12`, the fluorescence artifact activation is reported as 16.1% (active).
With `COCc1cc(C)n(CC(=O)Nc2ccccc2C(=O)OC)c(=O)c1C#N` the fluorescence artifact activation was 5.24% (inactive).
For `CN(C)c1ccc(/C=C/c2ccc3ccccc3n2)cc1`, the fluorescence artifact activation was 0.06% (inactive).
For `N#CC1=C(N)Oc2cc(O)c(Cl)cc2C1c1ccccc1F` (stereo not given), the fluorescence artifact activation was 54.3% (active).
With `CCCCN1C(=O)/C(=C/C=C2\Oc3ccccc3N2CC)SC1=S` the fluorescence artifact activation was 16.6% (active).
For `O[C@@H]1CN(C2CCCCC2)CC[C@H]1N1CCN(CCc2ccccc2)CC1`, the fluorescence artifact activation was 7.79% (inactive).
In the case of `CCOC(=O)c1cn(-c2ccc(F)c(F)c2F)c2c(F)c(F)c(F)cc2c1=O`, the fluorescence artifact activation is reported as 0.24% (inactive).
For `COc1ccc(C2OC34CCCCC3C(C#N)(C#N)C2(C#N)C(=N)O4)cc1` (stereo not given), the fluorescence artifact activation was 0.16% (inactive).
With `O=C(NCc1cccc(C(F)(F)F)c1)c1cccc2c1C(=O)c1ccc(N3CCC(Cc4ccccc4)CC3)cc1S2(=O)=O` the fluorescence artifact activation was 0.26% (inactive).
In the case of `O=C(c1ccncc1)N(Cc1ccccc1)Cc1nc2ccccc2c(=O)[nH]1`, the fluorescence artifact activation is reported as 0.03% (inactive).
In the case of `CC(C)Sc1nc2ccc(Br)cc2[nH]1`, the fluorescence artifact activation is reported as 10.8% (inactive).
With `Cc1ccc(C)c(C(=O)CSc2n[nH]c(C(C)C)n2)c1` the fluorescence artifact activation was 18.7% (active).
For `COc1ccc(N=C2NC(=O)S/C2=C\c2ccc(N(C)C)cc2)cc1`, the fluorescence artifact activation was 9.11% (inactive).
In the case of `CC(C)C(=O)COc1c2occc2cc2ccc(=O)oc12`, the fluorescence artifact activation is reported as 0.07% (inactive).
With `Cc1ccc(-c2nc(NC(=O)CSc3cc(C)c4ccccc4n3)ns2)cc1` the fluorescence artifact activation was 0.03% (inactive).
